Experimental data published in ChEMBL document CHEMBL1134070, “Ring-Constrained (N)-methanocarba nucleosides as adenosine receptor agonists: independent 5'-uronamide and 2'-deoxy modifications” (Bioorg Med Chem Lett, 2001).

Experiments:
[1] = biological target: Adenosine receptor A2a (Rattus norvegicus) (UniProt P30543); assay: Displacement of [3H]-CGS- 21680 from Adenosine A2A receptor in rat striatal membranes at 10 uM; format: cell membranes; conditions: Membrane
Summary of the method: (§1)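 Rat striatal membranes; percent displacement of specific [3H]CGS 21680 binding at A2A receptors measured at a single 10 μM test concentration.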

[2] = biological target: T1, Adenosine receptor A1 (Rattus norvegicus, UniProt P25099); assay: Ability to displace specific radioligand [3H]R-PIA binding at Adenosine A1 receptor in rat brain membrane; format: cell membranes
T1 sequence (P25099 whole entry): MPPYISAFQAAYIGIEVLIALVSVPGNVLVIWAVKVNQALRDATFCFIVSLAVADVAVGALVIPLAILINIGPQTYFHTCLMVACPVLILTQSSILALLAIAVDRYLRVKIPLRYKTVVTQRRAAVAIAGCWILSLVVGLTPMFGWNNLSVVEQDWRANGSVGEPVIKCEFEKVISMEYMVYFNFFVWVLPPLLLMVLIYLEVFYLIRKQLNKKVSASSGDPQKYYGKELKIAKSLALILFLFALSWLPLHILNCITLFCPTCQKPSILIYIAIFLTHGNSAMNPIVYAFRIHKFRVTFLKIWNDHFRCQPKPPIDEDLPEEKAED
Summary of the method: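 Rat brain membranes; competition against specific [3H]R-PIA binding at A1 receptors.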

[3] = biological target: T2, Adenosine receptor A3 (Homo sapiens, UniProt P0DMS8); assay: Ability to displace specific radioligand [125I]AB-MECA binding at human Adenosine A3 receptor expressed in CHO cells; format: cell-based
T2 sequence (P0DMS8 whole entry): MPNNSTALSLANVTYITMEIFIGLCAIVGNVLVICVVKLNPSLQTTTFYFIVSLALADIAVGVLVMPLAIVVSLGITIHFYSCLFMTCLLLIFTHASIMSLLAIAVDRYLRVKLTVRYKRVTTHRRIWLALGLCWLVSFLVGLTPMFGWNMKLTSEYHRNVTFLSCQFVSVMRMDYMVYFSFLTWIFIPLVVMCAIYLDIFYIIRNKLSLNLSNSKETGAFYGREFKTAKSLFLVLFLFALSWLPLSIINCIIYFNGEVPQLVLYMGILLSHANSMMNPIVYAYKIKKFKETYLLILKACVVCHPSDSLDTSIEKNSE

[4] = biological target: T3, Adenosine receptor A2a (Rattus norvegicus, UniProt P30543); assay: Ability to displace specific radioligand [3H]-CGS- 21680 binding at A2A receptors (rA2A) in rat brain membrane; format: cell membranes
T3 sequence (P30543 whole entry): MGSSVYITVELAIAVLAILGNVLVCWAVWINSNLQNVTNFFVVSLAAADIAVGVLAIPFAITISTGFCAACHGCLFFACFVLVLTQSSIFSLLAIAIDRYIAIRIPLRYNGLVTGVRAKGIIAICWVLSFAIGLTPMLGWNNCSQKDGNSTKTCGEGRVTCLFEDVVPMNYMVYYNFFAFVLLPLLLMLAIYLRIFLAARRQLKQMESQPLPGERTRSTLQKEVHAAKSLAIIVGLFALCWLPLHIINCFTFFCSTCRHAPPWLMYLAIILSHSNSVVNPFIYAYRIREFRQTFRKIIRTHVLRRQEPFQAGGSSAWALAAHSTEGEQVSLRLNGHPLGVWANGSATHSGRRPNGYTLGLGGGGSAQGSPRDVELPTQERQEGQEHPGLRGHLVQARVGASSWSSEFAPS
Summary of the method: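 Rat striatal membranes; competition against specific [3H]CGS 21680 binding at A2A receptors.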

[5] = biological target: Adenosine receptor A2a (Rattus norvegicus) (UniProt P30543); assay: Displacement of [3H]-CGS- 21680 from A2A receptors (rA2A) in rat striatal membranes at 10 uM; format: cell membranes; conditions: Membrane; summary of the method: as §1
[6] = biological target: T2, Adenosine receptor A3; assay: Agonist efficacy as effective concentration to stimulate binding of [35S]GTP-gamma-S, by activation of human A3AR receptor; format: functional
[7] = biological target: T4, Adenosine receptor A1 (Homo sapiens) (UniProt P30542); assay: Efficacy to stimulate binding of [35S]GTP-gamma-S, at human Adenosine A1 receptor; format: functional
T4 sequence (whole entry): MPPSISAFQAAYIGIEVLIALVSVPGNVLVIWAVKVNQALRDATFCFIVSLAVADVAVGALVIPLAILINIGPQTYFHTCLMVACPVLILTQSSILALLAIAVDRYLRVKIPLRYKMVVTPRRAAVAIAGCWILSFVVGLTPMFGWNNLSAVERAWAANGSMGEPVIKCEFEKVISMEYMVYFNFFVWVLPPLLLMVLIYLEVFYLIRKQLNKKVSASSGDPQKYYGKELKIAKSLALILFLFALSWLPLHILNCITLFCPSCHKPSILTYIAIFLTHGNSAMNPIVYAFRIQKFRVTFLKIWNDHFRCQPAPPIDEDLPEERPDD
Summary of the method: (§2)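 Functional agonist assay: stimulation of [35S]GTP-γ-S binding following activation of the human A1 receptor. EC50 and percent efficacy reported as mean±value.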

[8] = biological target: T5, Adenosine receptor A1 (Homo sapiens, UniProt P30542); assay: Agonist efficacy as effective concentration to stimulate binding of [35S]GTP-gamma-S, at human Adenosine A1 receptor; format: functional; summary of the method: as §2
T5 sequence (P30542 whole entry): T4 sequence (whole entry)

[9] = biological target: Adenosine receptor A2a (Rattus norvegicus) (UniProt P30543); assay: Displacement of [3H]-CGS- 21680 from A2A receptors (rA2A) in rat striatal membranes at 100 uM; format: cell membranes; conditions: Membrane
Summary of the method: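 Rat striatal membranes; percent displacement of specific [3H]CGS 21680 binding at A2A receptors measured at a single 100 μM test concentration.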

[10] = biological target: T3, Adenosine receptor A2a; assay: Displacement of [3H]-CGS- 21680 from Adenosine A2A receptor in rat brain membrane; format: cell membranes
[11] = biological target: T5, Adenosine receptor A1; assay: Agonist efficacy as effective concentration to stimulate binding of [35S]GTP-gamma-S, at human A1 adenosine receptor; format: functional
Summary of the method: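 Functional agonist assay measuring agonist-stimulated [35S]GTP-γ-S binding through activation of the human A1AR. Potency was reported as EC50 together with percent efficacy, each as mean ± error.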

Sequence of Adenosine receptor A2a (Rattus norvegicus) (P30543 whole entry): as the sequence (P30543 whole entry) above

| Ki [2] | Ki [3] | Ki [4] | SMILES | also measured |
| --- | --- | --- | --- | --- |
| 884 nM | 22.5 nM | – | CNc1nc(Cl)nc2c1ncn2[C@H]1[C@H](O)[C@H](O)[C@]2(CO)C[C@H]12 | Displacement [1]: < 10% |
| 8730 nM | 912 nM | 25400 nM | OC[C@@]12C[C@@H]1[C@@H](n1cnc3c(NCc4cccc(I)c4)nc(Cl)nc31)C[C@@H]2O | – |
| 805 nM | 6.19 nM | – | CNC(=O)[C@@]12C[C@@H]1[C@@H](n1cnc3c(NC)nc(Cl)nc31)[C@H](O)[C@@H]2O | Displacement [5]: < 10%; EC50 [6]: 25.5 nM |
| 273 nM | 84.7 nM | – | Nc1nc(Cl)nc2c1ncn2[C@H]1[C@H](O)[C@H](O)[C@]2(CO)C[C@H]12 | – |
| 83.9 nM | – | 1660 nM | CNC(=O)[C@@]12C[C@@H]1[C@@H](n1cnc3c(NCc4cccc(I)c4)nc(Cl)nc31)[C@H](O)[C@@H]2O | – |
| – | – | – | CNc1ncnc2c1ncn2[C@H]1[C@H](O)[C@H](O)[C@]2(CO)C[C@H]12 | Displacement [1]: < 10% |
| – | – | – | OC[C@@]12C[C@@H]1[C@@H](n1cnc3c(NC4CCCC4)nc(Cl)nc31)C[C@@H]2O | Efficacy [7]: 40%; EC50 [8]: 2280 nM; Displacement [9]: 45% |
| – | – | – | CCNC(=O)[C@@]12C[C@@H]1[C@@H](n1cnc3c(N)ncnc31)[C@H](O)[C@@H]2O | Ki [10]: 100 nM |
| 5110 nM | 2880 nM | – | OC[C@@]12C[C@@H]1[C@@H](n1cnc3c(NC4CCCC4)ncnc31)C[C@@H]2O | EC50 [11]: 2890 nM; Efficacy [7]: 30%; Displacement [9]: 15% |

| SMILES | Ki [2] | Ki [3] | Ki [4] | also measured |
| --- | --- | --- | --- | --- |
| CNC(=O)[C@@]12C[C@@H]1[C@@H](n1cnc3c(NCc4cccc(I)c4)ncnc31)[C@H](O)[C@@H]2O | 52.7 nM | 2.39 nM | 548 nM | EC50 [6]: 6.8 nM |
